Active and inactive are the calls of the source. The calls are words filed in the database; no cut-off is given here.
What was measured:
Cannabinoid receptor 1 = Cannabinoid receptor 1 (Rattus norvegicus, UniProt P20272); assay: Displacement of [3H]-CP55940 from CB1 receptor in rat brain homogenate after 1.5 hrs by microbeta liquid scintillation counting analysis; type: tissue-based
In short: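 Membranes from rat brain homogenate (CB1) or HEK293 cells expressing human CB2. […] GF/B filtration, then scintillation counting. […] IC50 by three-parameter logistic fit, Ki by Cheng-Prusoff. Three experiments in triplicate.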

Cannabinoid receptor 2 [1] = biological target: T1, Cannabinoid receptor 2 (Homo sapiens, UniProt P34972); assay: Displacement of [3H]-CP55940 from human CB2 receptor expressed in HEK293 cells after 1.5 hrs by microbeta liquid scintillation counting analysis; type: cell-based
In short: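 Membranes from rat brain homogenate (CB1) or HEK293 cells expressing human CB2. GF/B filtration, then scintillation counting. IC50 by three-parameter logistic fit, Ki by Cheng-Prusoff. Three experiments in triplicate.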

[2] = biological target: Cannabinoid receptor 1 (Homo sapiens) (UniProt P21554); assay: Induction of human CB1 receptor internalization expressed in HEK293 cells at 10 uM relative to CP55940; type: cell-based
In short: (§1)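 Cells stably expressing human CB1 or human CB2 receptors, exposed to test compound alone. […] Mean of two determinations.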

[3] = Selectivity ratio of Ki for rat CB1 receptor to Ki for human CB2 receptor
Cannabinoid receptor 2 [4] = biological target: T1, Cannabinoid receptor 2; assay: Induction of human CB2 receptor internalization expressed in HEK293 cells at 10 uM relative to CP55940; type: cell-based; in short: as §1
Cannabinoid receptor 2 [5] = biological target: T1, Cannabinoid receptor 2; assay: Partial agonist activity at human recombinant CB2 receptor expressed in CHO cells after 1 hr by [35S]GTPgammaS binding assay relative to CP55940; type: functional, cell-based
In short: (§2)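 Membranes from CHO cells expressing hCB1 or hCB2, preincubated at least 15 min on ice with 30 μM GDP solution. GTP-γ-[35S] with WGA-PVT SPA beads. Eight concentrations, 0.001–10 μM, in duplicate. Incubated 1 h at room temperature, centrifuged, then a further 1 h before counting. […] Mean of two determinations.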

[6] = biological target: Cannabinoid receptor 1 (Homo sapiens) (UniProt P21554); assay: Agonist activity at human recombinant CB1 receptor expressed in CHO cells after 1 hr by [35S]GTPgammaS binding assay relative to CP55940; type: functional, cell-based; in short: as §2
Cannabinoid receptor 2 [7] = biological target: T1, Cannabinoid receptor 2; assay: Inverse agonist activity at human recombinant CB2 receptor expressed in CHO cells after 1 hr by [35S]GTPgammaS binding assay relative to CP55940; type: functional, cell-based; in short: as §2
[8] = biological target: Cannabinoid receptor 1 (Homo sapiens) (UniProt P21554); assay: Partial agonist activity at human recombinant CB1 receptor expressed in CHO cells after 1 hr by [35S]GTPgammaS binding assay relative to CP55940; type: functional, cell-based; in short: as §2
Cannabinoid receptor 2 [9] = biological target: T1, Cannabinoid receptor 2; assay: Reduction of CP55940-induced human CB2 receptor internalization expressed in HEK293 cells at 3 uM relative to control; type: cell-based; parameters: scale not given: the % may be the effect or the level left

T1 sequence (P34972 whole entry): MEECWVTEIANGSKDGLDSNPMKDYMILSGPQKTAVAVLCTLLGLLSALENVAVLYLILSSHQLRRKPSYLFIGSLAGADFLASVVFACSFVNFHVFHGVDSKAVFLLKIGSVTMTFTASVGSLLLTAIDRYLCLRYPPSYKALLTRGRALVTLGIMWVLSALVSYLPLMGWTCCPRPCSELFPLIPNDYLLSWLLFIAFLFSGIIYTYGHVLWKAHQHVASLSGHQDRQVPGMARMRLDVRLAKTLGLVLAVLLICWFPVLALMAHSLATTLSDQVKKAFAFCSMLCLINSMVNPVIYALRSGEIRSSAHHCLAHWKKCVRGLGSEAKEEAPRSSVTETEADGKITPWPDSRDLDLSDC
Cannabinoid receptor 1 (Homo sapiens), sequence (P21554 whole entry): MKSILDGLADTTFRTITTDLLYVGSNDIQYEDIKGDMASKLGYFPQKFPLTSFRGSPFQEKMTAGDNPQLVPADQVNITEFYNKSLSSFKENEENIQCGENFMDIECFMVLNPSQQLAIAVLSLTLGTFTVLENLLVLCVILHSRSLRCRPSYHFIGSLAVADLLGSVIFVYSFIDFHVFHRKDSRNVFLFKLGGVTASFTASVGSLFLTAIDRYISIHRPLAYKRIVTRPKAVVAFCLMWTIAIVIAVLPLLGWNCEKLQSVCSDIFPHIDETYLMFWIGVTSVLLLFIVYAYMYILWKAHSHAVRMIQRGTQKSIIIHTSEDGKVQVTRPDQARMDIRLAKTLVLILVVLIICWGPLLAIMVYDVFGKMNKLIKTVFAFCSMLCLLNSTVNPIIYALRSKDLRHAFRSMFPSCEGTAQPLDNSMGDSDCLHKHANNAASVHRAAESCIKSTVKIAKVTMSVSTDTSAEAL
Cannabinoid receptor 1, sequence (P20272 whole entry): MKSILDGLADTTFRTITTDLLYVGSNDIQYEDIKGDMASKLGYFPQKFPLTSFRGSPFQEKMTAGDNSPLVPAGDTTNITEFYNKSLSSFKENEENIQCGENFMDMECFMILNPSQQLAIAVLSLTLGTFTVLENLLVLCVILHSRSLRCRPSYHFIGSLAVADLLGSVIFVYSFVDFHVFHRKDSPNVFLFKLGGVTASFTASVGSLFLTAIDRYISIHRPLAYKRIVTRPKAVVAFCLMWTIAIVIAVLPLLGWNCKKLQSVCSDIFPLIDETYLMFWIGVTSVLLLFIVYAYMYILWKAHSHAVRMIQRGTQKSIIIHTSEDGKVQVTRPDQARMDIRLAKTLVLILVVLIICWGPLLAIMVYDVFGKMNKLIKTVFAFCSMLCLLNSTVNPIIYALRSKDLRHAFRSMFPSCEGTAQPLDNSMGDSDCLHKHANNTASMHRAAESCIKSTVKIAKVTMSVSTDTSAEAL

Structure (SMILES) | Activity [2] [%] | Ratio Ki [3] | Ki (Cannabinoid receptor 1; read-out: Ki) [µM] | Ki (Cannabinoid receptor 2 [1]; read-out: Ki) [µM] | Activity (Cannabinoid receptor 2 [4]) [%] | also measured
NCCCn1c2ccccc2c2cc(C(=O)N3CCCCC3)ccc21 |  |  |  |  |  | Ki (Cannabinoid receptor 1): Not Active; Ki (Cannabinoid receptor 2 [1]; hek293): Not Active
CCCCCn1c2ccccc2c2cc(C#N)ccc21 |  |  |  |  |  | Ki (Cannabinoid receptor 1): Not Active; Ki (Cannabinoid receptor 2 [1]; hek293): Not Active
CCCCCn1c2ccccc2c2cc(C(=O)N(CC)CC)ccc21 | 102 | 2.03 | 0.105 | 0.0518 | 53.1 | 
CCCCCn1c2ccccc2c2cc(C(=O)CN3CCCCC3)ccc21 | -20.4 | 3.05 | 3.33 | 1.09 | 103 | 
COC(=O)CCCn1c2ccccc2c2cc(C(=O)N3CCCCC3)ccc21 | 9.4 | 8.88 | 1.85 | 0.208 | 37.3 | 
CCCCCn1c2ccccc2c2cc(C(=O)CN3CCN(C)CC3)ccc21 |  | 3.78 | 1.5 | 0.398 |  | 
CCCn1c2ccccc2c2cc(C(=O)N3CCCCC3)ccc21 |  | 1.15 | 0.6 | 0.521 |  | 
CCCCCCn1c2ccccc2c2cc(C(=O)N3CCCCC3)ccc21 | 122 | 2.51 | 0.241 | 0.096 | 77 | 
O=C(c1ccc2c(c1)c1ccccc1n2CCCN1CCCCC1)N1CCCCC1 |  |  |  | 2.17 |  | Ki (Cannabinoid receptor 1): Not Active
O=C(c1ccc2c(c1)c1ccccc1n2Cc1cccnc1)N1CCCCC1 |  | 1.71 | 1.02 | 0.6 |  | 
O=C(c1ccc2c(c1)c1ccccc1n2CCN1CCCCC1)N1CCCCC1 |  |  |  |  |  | Ki (Cannabinoid receptor 1): Not Active; Ki (Cannabinoid receptor 2 [1]; hek293): Not Active
O=C(OCCCn1c2ccccc2c2cc(C(=O)N3CCCCC3)ccc21)N1CCS(=O)(=O)CC1 | 65.6 | 30.9 | 2.26 | 0.073 | 27.9 | 
O=C(c1ccc2c(c1)c1ccccc1n2Cc1ccccn1)N1CCCCC1 |  | 1.87 | 0.403 | 0.215 |  | 
CCCCCn1c2ccccc2c2cc(C(=O)N3CCN(C)CC3)ccc21 | 84.7 | 3.47 | 0.123 | 0.0354 | 43.9 | 
CCCCCn1c2ccccc2c2cc(C(=O)N3CC[N+](C)(C)CC3)ccc21.[I-] |  |  |  |  |  | Ki (Cannabinoid receptor 1): Not Active; Ki (Cannabinoid receptor 2 [1]; hek293): Not Active
CCCCCn1c2ccccc2c2cc(C(=O)N3CCCCC3)ccc21 | 140 | 1.05 | 0.077 | 0.073 | 118 | Emax (Cannabinoid receptor 2 [5]): 30.8%; Emax [6]: 73.6%
CCCCCn1c2ccccc2c2cc(CN3CCCCC3)ccc21 | -11.1 | 0.33 | 0.122 | 0.37 | 79.6 | 
CCCCCn1c2ccccc2c2cc(C(=O)NCC3CCNCC3)ccc21 |  |  |  |  |  | Ki (Cannabinoid receptor 1): Not Active; Ki (Cannabinoid receptor 2 [1]; hek293): Not Active
CCCCCn1c2ccccc2c2cc(C(=O)N3CCOCC3)ccc21 | 115 | 0.71 | 0.06 | 0.0845 | 78.7 | 
CCCCCn1c2ccccc2c2cc(C(=O)N3CCS(=O)(=O)CC3)ccc21 | 23.9 | 1.96 | 0.44 | 0.225 | 91.5 | 
CC(C)(C)OC(=O)NCCCn1c2ccccc2c2cc(C(=O)N3CCS(=O)(=O)CC3)ccc21 |  |  |  |  |  | Ki (Cannabinoid receptor 1): Not Active; Ki (Cannabinoid receptor 2 [1]; hek293): Not Active
CCOC(=O)CCn1c2ccccc2c2cc(C(=O)N3CCCCC3)ccc21 |  | 3.79 | 4.98 | 1.31 |  | 
CCCCCn1c2ccccc2c2cc(C(=O)OCC)ncc21 |  | 1.36 | 1.86 | 1.37 |  | 
CCCCCn1c2ccccc2c2cc(C(=O)OCc3ccccn3)ccc21 |  | 0.35 | 0.679 | 1.93 |  | 
CCCCCn1c2ccccc2c2cc(C(=O)N3CCNCC3)ccc21 |  | 0.1 |  |  |  | 
COCCCn1c2ccccc2c2cc(C(=O)N3CCCCC3)ccc21 | 63.2 | 8.88 | 1.44 | 0.083 | 68.1 | 

Structure (SMILES) | Activity [2] [%] | Ratio Ki [3] | Ki (Cannabinoid receptor 1; read-out: Ki) [µM] | Ki (Cannabinoid receptor 2 [1]; read-out: Ki) [µM] | Activity (Cannabinoid receptor 2 [4]) [%] | also measured
CC(C)(C)OC(=O)NCCCn1c2ccccc2c2cc(C(=O)N3CCCCC3)ccc21 |  |  |  | 2.69 |  | Ki (Cannabinoid receptor 1): Not Active
CCCCCCCn1c2ccccc2c2cc(C(=O)N3CCCCC3)ccc21 |  | 1.14 | 0.943 | 0.827 |  | 
CCCCCn1c2ccc(C(=O)N3CCCCC3)cc2c2ccc(OC)cc21 | 33.4 | 1.71 |  |  | -1.1 | Emax (Cannabinoid receptor 2 [7]): -76.4%; Emax [8]: 30.4%; Activity (Cannabinoid receptor 2 [9]): Active
CCCCCn1c2ccccc2c2cc(C(=O)CN3CCS(=O)(=O)CC3)ccc21 |  | 1.34 | 0.675 | 0.502 |  | 
O=C(c1ccc2c(c1)c1ccccc1n2CCCN1CCS(=O)(=O)CC1)N1CCCCC1 |  | 9.54 | 2.38 | 0.249 |  | 
O=C(c1ccc2c(c1)c1ccccc1n2CCCl)N1CCCCC1 |  | 4.55 | 2.36 | 0.519 |  | 
CCCCCn1c2ccccc2c2cc(C(=O)NCCc3ccc(Cl)cc3)ccc21 |  |  |  |  |  | Ki (Cannabinoid receptor 1): Not Active
CCOC(=O)CCn1c2ccccc2c2cc(C(=O)N3CCS(=O)(=O)CC3)ccc21 |  |  |  |  |  | Ki (Cannabinoid receptor 1): Not Active; Ki (Cannabinoid receptor 2 [1]; hek293): Not Active
CCCCCn1c2ccccc2c2cc(C(=O)NCC(C)(C)C)ncc21 | 34.7 | 1.65 | 0.0436 | 0.0265 | 0.1 | Activity (Cannabinoid receptor 2 [9]): > 50%
O=C(c1ccc2c(c1)c1ccccc1n2CC1CCOCC1)N1CCCCC1 | 142 | 0.98 | 0.0195 | 0.02 | 86.2 | 
CCCCCn1c2ccccc2c2cc(C(=O)NN3CCCCC3)ncc21 |  | 2.07 | 0.354 | 0.171 |  | 
CCCCCn1c2ccccc2c2cc(C(=O)OCc3ccncc3)ccc21 |  | 0.08 | 0.108 | 1.39 |  | 
CCCCCn1c2ccccc2c2cc(C(=O)N3CCCCC3)ncc21 | 128 | 3.86 | 0.136 | 0.0353 | 101 | 
CN(C)CCCn1c2ccccc2c2cc(C(=O)N3CCCCC3)ccc21 |  | 5.92 | 2.39 | 0.403 |  | 
CCCCCn1c2ccccc2c2cc(C(=O)NN3CCCCC3)ccc21 |  |  |  | 1.61 |  | Ki (Cannabinoid receptor 1): Not Active
CCCCCn1c2ccccc2c2cc(C(=O)c3ccccc3)ccc21 | 77 | 2.88 | 0.291 | 0.101 | 39.3 | Activity (Cannabinoid receptor 2 [9]): > 50%
CCCCCn1c2ccccc2c2cc(CN3CCN(C)CC3)ccc21 |  | 0.33 | 0.244 | 0.74 |  | 
CCOC(=O)CCn1c2ccccc2c2cc(C(=O)N3CCN(C)CC3)ccc21 |  |  |  | 3.38 |  | Ki (Cannabinoid receptor 1): Not Active
O=C(c1ccc2c(c1)c1ccccc1n2CCCCl)N1CCCCC1 | 106 | 1.4 | 0.123 | 0.088 | 111 | 
CCCCn1c2ccccc2c2cc(C(=O)N3CCCCC3)ccc21 | 84.8 | 0.24 | 0.063 | 0.264 | 67.9 | 
CCCCCn1c2ccccc2c2cc(CN3CCNCC3)ccc21 |  |  |  |  |  | Ki (Cannabinoid receptor 1): Not Active; Ki (Cannabinoid receptor 2 [1]; hek293): Not Active
O=C(c1ccc2c(c1)c1ccccc1n2Cc1ccncc1)N1CCCCC1 | 74.9 | 4.32 | 0.393 | 0.091 | 66.3 | 
O=C(c1ccc2[nH]c3ccccc3c2c1)N1CCCCC1 |  |  |  |  |  | Ki (Cannabinoid receptor 1): Not Active; Ki (Cannabinoid receptor 2 [1]; hek293): Not Active
CCCCCn1c2ccccc2c2cc(C(=O)NC34CC5CC(CC(C5)C3)C4)ccc21 |  | 5.03 | 1.45 | 0.288 |  | 
CCCCCn1c2ccccc2c2cc(C(=S)N3CCCCC3)ccc21 | 124 | 0.82 | 0.0406 | 0.0496 | 63 | 

Source: ChEMBL document CHEMBL2440006, “Mastering tricyclic ring systems for desirable functional cannabinoid activity” (Eur J Med Chem, 2013)
